proKLK7 act – proKLK7 zymogen activators, primary screen, biochemical, fluorescence intensity. Kallikrein-7 (Homo sapiens), P49862. purified proKLK7, EDANS-DABCYL substrate fluorescence; 100% is mature enzyme control, 0% vehicle. activation, % at 7 µM. 370,000 tested, 0.9% active;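 active = activation above the mean of all tested compounds plus 3 SD, computed per campaign excluding outliers beyond control limits, cut at about 13% in these data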
Target sequence (P49862 whole entry, looked up): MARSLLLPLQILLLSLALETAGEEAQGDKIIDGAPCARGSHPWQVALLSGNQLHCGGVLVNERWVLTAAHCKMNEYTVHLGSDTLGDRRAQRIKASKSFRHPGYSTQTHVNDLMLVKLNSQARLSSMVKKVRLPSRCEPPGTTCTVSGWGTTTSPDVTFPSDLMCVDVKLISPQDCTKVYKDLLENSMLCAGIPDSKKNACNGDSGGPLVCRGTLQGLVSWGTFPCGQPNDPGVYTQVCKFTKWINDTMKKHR
MEX-5 binding – MEX-5 zinc finger RNA-binding disruptors – biochemical, C. elegans, fluorescence polarization, MLPCN library, primary screen; Zinc finger protein mex-5 (Caenorhabditis elegans), Q9XUB2; MEX-5/FITC-TCR2 RNA binding; active compounds read low; activity score (negative = inhibition of binding), % at 10 µM; 300,000 tested, 0.38% active;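 active = inhibition past about -25% in most replicates, and total fluorescence under double the plate's negative control median, limit read from the data; inconclusive = replicates evenly split on the limit, or fluorescence at least double controls; inactive = too little inhibition in most replicates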;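 also: 0% = DMSO and -100% = 5 µM competing unlabeled TCR2 RNA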
Target sequence (Q9XUB2 whole entry, looked up): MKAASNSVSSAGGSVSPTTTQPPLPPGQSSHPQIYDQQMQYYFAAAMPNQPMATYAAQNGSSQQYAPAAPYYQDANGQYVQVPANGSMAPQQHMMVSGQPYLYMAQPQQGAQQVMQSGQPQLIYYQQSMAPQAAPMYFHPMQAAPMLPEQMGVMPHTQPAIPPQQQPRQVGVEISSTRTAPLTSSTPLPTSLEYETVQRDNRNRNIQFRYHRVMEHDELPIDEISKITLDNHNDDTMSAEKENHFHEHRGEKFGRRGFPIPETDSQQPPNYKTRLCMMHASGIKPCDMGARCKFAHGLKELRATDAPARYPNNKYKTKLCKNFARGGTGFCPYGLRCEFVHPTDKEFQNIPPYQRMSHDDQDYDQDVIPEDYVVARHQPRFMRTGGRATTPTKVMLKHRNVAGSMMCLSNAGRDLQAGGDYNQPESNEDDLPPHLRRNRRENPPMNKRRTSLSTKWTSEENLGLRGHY
RanGTP-Impb inh – inhibitors of RanGTP-importin-beta interaction, primary screen, biochemical, FRET, CFP-Ran, YFP-importin-beta, homogeneous; Ran GTPase (GTP-bound) - importin-beta complex; cell-free CFP-Ran/YFP-importin-beta FRET ratio; inhibition, % (concentration not given with the values); 300,000 tested, 1.1% active; AID 2216, 2009;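 active = more than half of the replicate wells show a fall in the fluorescence ratio signal beyond about 16%, limit read from the data, passing the limit was not always enough; inconclusive = exactly half of the replicate wells pass the set limit; inactive = fewer than half of replicates pass the limit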;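 also: 0% = DMSO wells and 100% = Ran loaded with GDP instead of GTP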
Runt-CBFb FRET – inhibitors of RUNX1 Runt–CBFb binding, primary screen, biochemical, FRET, Cerulean-Runt, Venus-CBFb, uHTS; 220,000 tested, 0.46% active; Cerulean-Runt/Venus-CBFb FRET ratio 530/480, 1 h; inhibition, % at 20 µM; Runt-related transcription factor 1 (Homo sapiens) + Core-binding factor subunit beta …;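 active = inhibition over about 50% at 20 µM in the single-dose screen, limit read from the data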;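 also: 0% = DMSO wells and 100% = excess unlabeled CBFb competitor control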
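Schedule: protein complex preformed 1 h, compound exposure 1 h, room temperature, dark; test system: Cerulean-labeled Runt domain protein; amount: 100 nM per protein; buffer or medium: Tris 50 mM pH 7.5, KCl, K2SO4, 0.01% BSA; read-out: loss of energy transfer signal; detection: FRET fluorescence; controls: 5 µM unlabeled CBFb as full-inhibition high control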
Runt-SMMHC FRET – inhibitors of RUNX1 Runt–CBFb-SMMHC binding, primary screen, biochemical, FRET, Cerulean-Runt, Venus-CBFb-SMMHC, uHTS; Runt-related transcription factor 1 (Homo sapiens) + Core-binding factor subunit beta …; Cerulean-Runt/Venus-CBFb-SMMHC FRET ratio 530/480, 1 h; inhibition, % at 20 µM; 220,000 tested, 0.74% active;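 active = mean inhibition across duplicate retests at 20 µM reaching about 50%, limit read from the data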;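 also: 0% = DMSO wells and 100% = wells with excess untagged CBFb-SMMHC; inhibitors lower the FRET ratio by blocking Runt binding to CBFb-SMMHC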
proKLK7 act conf – proKLK7 zymogen activators, confirmation, biochemical, fluorescence intensity, triplicate | shares compounds with proKLK7 act | purified proKLK7, EDANS-DABCYL substrate fluorescence; scaled: vehicle 0, mature enzyme 100 | activation, % at 7 µM | 3,200 tested, 68% active;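 active = activation, as change over the incubation, above the mean of all tested compounds plus 3 SD, cut at about 13% in these data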
EDANS-DABCYL int – EDANS-DABCYL substrate optical interference, artefact control for kallikrein-7 zymogen activator project, biochemical, fluorescence intensity, high throughput | AID 686952, 2013 | no enzyme, 4 h; solvent 0%, active enzyme control 100% | 3,200 tested, 80% active | activation, % at 7 µM | shares compounds with proKLK7 act;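 active = activation above the all-compound mean plus 3 SD, ignoring values outside control-based bounds, cut at about 4.8% in these data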;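 also: value is the 4 h activation minus the activation read at time zero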
K7 EDANS ctr – EDANS fluorescence interference in dose response, no enzyme | shares compounds with proKLK7 act | EDANS-DABCYL peptide fluorescence interference | EC50, µM | 250 tested, 20% active;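 active = compounds that raise the fluorescence signal in this interference counterscreen, with EC50 at or below 10 µM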;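 also: intact quenched peptide substrate alone read at 355 nm excitation and 520 nm emission; signal is fluorescence gain from T0 to T4 after four hours at room temperature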
Active calls of the source: *; ? = inconclusive; / = no result shown. Compounds with a hit are over-represented: about 2.1% of the library has one in this group of screens.

SMILES | proKLK7 act | MEX-5 binding | RanGTP-Impb inh | Runt-CBFb FRET | Runt-SMMHC FRET | proKLK7 act conf | EDANS-DABCYL int | others
CCOC(=O)c1c(NC(=O)c2ccco2)n(C2CCCCC2)c2nc3ccccc3nc12 | 20.9* | -1.2 | 79.1* | 18.6 | 31.7 | -18.6 | -28.0
O=[N+]([O-])c1ccccc1Nc1c2ccccc2nc2ccccc12 | 1.0 | 2.1 | 10.6 | 0.6 | 0.6 | / | /
NC(=S)N/N=C/c1ccccc1OC(=O)c1cc2ccccc2oc1=O | 42.5* | 0.8 | 5.6 | / | / | 228.5* | 200.4*
COc1ccc(CC(=O)N2CCc3cc(OC)c(OC)cc3C2O)cc1OC (centres undefined) | 14.1* | 0.7 | -0.6 | 1.2 | -7.7 | 4.6 | 4.1*
CCOc1ccccc1-c1cnc(NC)cn1 | 14.6* | / | / | / | / | 31.3* | 28.4*
CCN(CC)CCCNc1cc(C(F)(F)F)c(C#N)c2nc3ccccc3n12 | 53.0* | -9.0 | 117.1* | / | / | -6.8 | -11.0
C#CCNC(=O)c1cc2cccnc2nc1N | 18.0* | / | / | / | / | 46.4* | 45.3*
CS(=O)(=O)N1CCC(C(=O)NNC(=O)Nc2ccc(F)c(Cl)c2)CC1 | -0.4 | 0.8 | 0.5 | / | / | / | /
CC(C)(C)OC(=O)N1CC=C2C(C#N)=C(N)C(C#N)(C#N)[C@H](c3cccnc3)[C@H]2C1 | 18.5* | -28.0* | 17.6* | 15.6 | 28.9 | 37.4* | 34.2*
CNc1ncc(C(=O)c2ccc(-c3ccccc3)cc2)s1 | 0.9 | -0.7 | 2.3 | 2.2 | -1.6 | / | /
COC(=O)Cn1c(=NC(=O)c2ccc(OC)cc2)sc2cc(OC)ccc21 | 6.7 | 1.1 | ? | -0.1 | 1.0 | / | /
CNC(=O)COc1ccccc1C(=O)Nc1ccc2c(c1)oc1ccccc12 | 54.7* | -0.4 | ? | -0.5 | -0.4 | -74.5 | -111.4
N#CC1=C(N)C(C#N)(C#N)[C@H](c2ccncc2)[C@H]2CN(C(=O)OCc3ccccc3)CC=C12 | 30.7* | -3.5 | 10.8 | 12.7 | 18.3 | 26.7* | 21.5*
COc1ccc(CCn2c(=S)[nH]c3ccc(N4CCOCC4)cc3c2=O)cc1OC | -3.3 | 0.4 | 6.5 | 7.4 | -7.3 | / | /
CCOC(=O)c1cc2c(=O)n3ccccc3nc2n(C(C)C)c1=NC(=O)c1ccco1 | 43.8* | -1.3 | 0.3 | 20.3 | 86.3* | 59.1* | 51.1*
Cc1ccc(N=c2oc3cc(O)ccc3cc2C(N)=O)cc1 | 24.2* | -4.3 | 180.8* | 9.9 | 46.5 | 9.7 | 10.7*
CCC(C)NC(=O)c1cc(-c2cccs2)nc2ccccc12 (centres undefined) | 25.6* | 0.7 | 0.7 | / | / | -15.2 | -26.9
COc1ccc(-c2csc(C(O)c3ccc(F)cc3)n2)cc1OC (centres undefined) | 0.2 | / | / | / | / | / | /
COc1ccc(C(=O)CSc2n[nH]c(=O)n2Cc2ccco2)cc1 | 0.1 | -0.1 | 7.5 | 0.4 | -1.9 | / | /
O=C1CCN2C=Nc3cccc4ccc1c2c34 | 55.5* | ? | 69.3* | -65.5 | 79.3 | 68.4* | 65.7*
COc1c2ccoc2nc2c(OC)c(OCC(OC(C)=O)C(C)(C)O)ccc12 (centres undefined) | 18.5* | -0.8 | 1.6 | 1.5 | -2.4 | 13.3* | 13.4*
CCn1cc(C2C3=C(CC(C)(C)CC3=O)N(c3ccc(C)cc3)C3=C2C(=O)CC(C)(C)C3)c(C)n1 | -0.7 | / | / | / | / | / | /
CCC1(c2ccccc2)NC(=O)N(CC(=O)NCC2COc3ccccc3O2)C1=O (centres undefined) | -0.1 | / | / | / | / | / | /
CNc1cnc(-c2ccc(C(=O)N3CCOCC3)cc2)cn1 | 20.3* | / | / | / | / | 19.8* | 22.0*
C[C@H](O)[C@@H]1C(=O)N2CCc3c([nH]c4ccccc34)[C@@H]2C[C@@H]1N(C)C(=O)c1ccco1 | 50.6* | / | / | / | / | 55.4* | 59.9*
SMILES | proKLK7 act | MEX-5 binding | RanGTP-Impb inh | Runt-CBFb FRET | Runt-SMMHC FRET | proKLK7 act conf | EDANS-DABCYL int | others
COC(=O)[C@@]1(Cc2ccccc2)[C@H]2C(=O)N(C)C(=O)[C@H]2[C@H]2CN(C)C(=NCc3ccccc3)N21 | 0.0 | / | / | / | / | / | /
CCOc1ccc(/C(O)=C2/C(=O)C(=O)N(c3ccccn3)C2c2ccc(F)cc2)c(C)c1 (centres undefined) | 14.3* | 0.7 | -6.5 | / | / | 18.5* | 19.6*
COc1ccc(-c2ccc(-c3noc(C)n3)c(OC)n2)cc1 | 2.2 | 0.8 | -0.3 | 0.0 | 2.6 | / | /
COc1cc(CN2C[C@@H](CO)O[C@@H](n3cnc4c(N5CCN(c6ccccc6)CC5)ncnc43)C2)cc(OC)c1OC | 0.1 | / | / | / | / | / | /
C#CCN1C=CC(=O)[C@@H](O)[C@H]1c1ccccc1Br | 0.2 | / | / | / | / | / | /
C[C@H](O)[C@@H]1CN2CCc3c([nH]c4ccccc34)[C@@H]2C[C@@H]1N(C)C(=O)Nc1ccc(F)cc1 | 15.7* | / | / | / | / | 2.9 | 1.9
Cc1cn([C@H]2C[C@H](O)[C@@H](CNC(=O)[C@H](N)C3CC3)O2)c(=O)[nH]c1=O | -0.6 | / | / | / | / | / | /
Nc1nc2c(C(=O)N3CCCC3)nnn2c2ccccc12 | 19.1* | / | / | / | / | 21.9* | 20.2*
O=C(C1CCN(S(=O)(=O)c2cc(Cl)ccc2Cl)CC1)N1CCOCC1 | 0.0 | 4.2 | 7.1 | / | / | / | /
O=c1c2cc(N3CCOCC3)ccc2[nH]c(=S)n1CC1CCCO1 (centres undefined) | 31.8* | -0.2 | 4.2 | 23.2 | 2.7 | -16.4 | 4.7*
CC(=O)Nc1c(-c2ccc(F)cc2)nc2ncccn12 | 12.1 | / | / | / | / | / | /
COc1ccccc1CNC(=O)COC(=O)Cc1ccc(F)cc1 | 0.5 | -2.0 | -0.1 | / | / | / | /
COc1ccccc1C(=O)Oc1ccc2ccc(=O)oc2c1 | 356.2* | 0.9 | 0.8 | / | / | 692.8* | 694.3*
COc1ccc(-n2c(SCC(=O)NCC3CCCO3)nc3ccccc3c2=O)cc1Cl (centres undefined) | 0.4 | / | / | / | / | / | /
CCCN1C(=O)c2ccccc2NC1c1ccc(Br)cc1 (centres undefined) | 12.3 | -3.2 | 0.4 | / | / | / | /

Screening data as filed in PubChem BioAssay.
